ChEMBL document CHEMBL1150957, “DNA-damaging steroidal alkaloids from Eclipta alba from the suriname rainforest1” (J Nat Prod, 1998)
≈ marks a conversion by molar mass, not a printed value.

What was measured:
[1] = system: Saccharomyces cerevisiae; assay: Antifungal activity against Saccharomyces cerevisiae 1138; assay type: functional
Summary of the method: (§1)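 Agar-well diffusion on mutant yeast lawns (1140 ise1 rad52; 1353 ISE+ rad52 top1; 1138 ise2 rad52). Stationary-phase YEPD cultures resuspended in 0.9% saline to 25% transmission at 600 nm, flooded onto YEPD agar with 0.8% Noble agar overlay, dried. Samples in DMSO-MeOH (1:1) added to 6-7 mm wells; nystatin control at 20 μg/mL; 30 °C, 36–48 h; IC12 (dose giving 12-mm zone) from dose–response curve.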

[2] = system: Saccharomyces cerevisiae; assay: Antifungal activity against Saccharomyces cerevisiae 1140; assay type: functional; summary of the method: as §1
[3] = system: Saccharomyces cerevisiae; assay: Antifungal activity against Saccharomyces cerevisiae 1353; assay type: functional; summary of the method: as §1
[4] = system: Saccharomyces cerevisiae; assay: Antifungal activity against Saccharomyces cerevisiae Sc7; assay type: functional
[5] = system: Candida albicans; assay: Antifungal activity against Candida albicans SC5314; assay type: functional
[6] = system: M109; assay: Cytotoxicity against mouse M109 cells; assay type: functional, cell-based

Row | SMILES | MIC [4] | MIC [5] | IC12 [1] | IC12 [2] | IC12 [3] | IC50 [6]
1 | C[C@H]1CCC([C@@H](C)[C@H]2CC[C@H]3[C@@H]4CC=C5[C@@H](O)[C@@H](O)CC[C@]5(C)[C@H]4CC[C@]23C)=NC1 | 100 µg/mL (≈ 242 µM) | 200 µg/mL (≈ 484 µM) | 12 µg/mL | 10 µg/mL | > 50 µg/mL | 15.5 µg/mL (≈ 37.5 µM)
2 | C[C@H]1CCC([C@H](C)[C@H]2CC[C@H]3[C@@H]4CC=C5C[C@@H](O)CC[C@]5(C)[C@H]4CC[C@]23C)=NC1 | 6.25 µg/mL (≈ 15.7 µM) | 12.5 µg/mL (≈ 31.4 µM) | 0.88 µg/mL | 1.12 µg/mL | 0.69 µg/mL | 
3 | CC(=O)N1CCN(c2ccc(OCC3COC(Cn4ccnc4)(c4ccc(Cl)cc4Cl)O3)cc2)CC1 (centres undefined) [KETOCONAZOLE] | 1.6 µg/mL (≈ 3.01 µM) | < 0.8 µg/mL | 2.5 µg/mL | 4.8 µg/mL | 9.4 µg/mL | 17 µg/mL (≈ 32 µM)
4 | Cc1cnc([C@H](C)[C@H]2CC[C@H]3[C@@H]4CC=C5C[C@@H](O)CC[C@]5(C)[C@H]4CC[C@]23C)c(O)c1 [ECLIPTALBINE] | 20 µg/mL (≈ 48.8 µM) | 20 µg/mL (≈ 48.8 µM) | 0.04 µg/mL | 0.7 µg/mL | 0.4 µg/mL | > 20 µg/mL
5 | C[C@H]1CC[C@@H]([C@@H](C)[C@H]2CC[C@H]3[C@@H]4CC=C5C[C@@H](O)CC[C@]5(C)[C@H]4CC[C@]23C)NC1 [VERAMILINE] |  |  | 3 µg/mL | 3 µg/mL | 4 µg/mL | 
6 | C[C@H]1CCC([C@H](C)[C@H]2CC[C@H]3[C@@H]4CCC5=CC(=O)CC[C@]5(C)[C@H]4CC[C@]23C)=NC1 |  |  | 14 µg/mL | 45 µg/mL | 50 µg/mL | 16.8 µg/mL (≈ 42.5 µM)

Now from value to compound, other results behind:

Row | MIC [4] | MIC [5] | SMILES | IC12 [1] | IC12 [2] | IC12 [3] | IC50 [6]
7 | 6.25 µg/mL (≈ 15.7 µM) | 25 µg/mL (≈ 62.9 µM) | C[C@H]1CCC([C@@H](C)[C@H]2CC[C@H]3[C@@H]4CC=C5C[C@@H](O)CC[C@]5(C)[C@H]4CC[C@]23C)=NC1 [VERAZINE] | 0.14 µg/mL | 0.25 µg/mL | 0.14 µg/mL | 12.5 µg/mL (≈ 31.4 µM)
8 | 12.5 µg/mL (≈ 13.5 µM) | 1.6 µg/mL (≈ 1.73 µM) | C[C@@H]1[C@H](O)[C@@H](C)/C=C/C=C/C=C/C=C/C=C/C=C/C=C/[C@H](O[C@@H]2O[C@H](C)[C@@H](O)[C@H](N)[C@@H]2O)C[C@@H]2O[C@](O)(C[C@@H](O)C[C@@H](O)[C@H](O)CC[C@@H](O)C[C@@H](O)CC(=O)O[C@H]1C)C[C@H](O)[C@H]2C(=O)O [AMPHOTERICIN B] | 8.1 µg/mL | 15.6 µg/mL | 25 µg/mL | 7.5 µg/mL (≈ 8.12 µM)
9 | 200 µg/mL (≈ 484 µM) | 400 µg/mL (≈ 967 µM) | C[C@H]1CCC([C@H](C)[C@H]2CC[C@H]3[C@@H]4CC=C5[C@@H](O)[C@@H](O)CC[C@]5(C)[C@H]4CC[C@]23C)=NC1 | 10 µg/mL | 23 µg/mL | 24 µg/mL | 10.5 µg/mL (≈ 25.4 µM)
10 | 6.25 µg/mL (≈ 15.1 µM) | < 3.1 µg/mL | C[C@H](C1=NC[C@](C)(O)CC1)[C@H]1CC[C@H]2[C@@H]3CC=C4C[C@@H](O)CC[C@]4(C)[C@H]3CC[C@]12C | 0.35 µg/mL | 2.5 µg/mL | 4 µg/mL | 31.2 µg/mL (≈ 75.4 µM)
